Ecoli rRNA inh – inhibits bacterial ribosomal RNA function over humanized ribosomes; E. coli WT GFP vs humanized-ribosome RFP mutants, fluorescence, 24 h; stronger effect = lower value; DMSO median 0, no signal -100; GFP signal change (wild-type ribosome), % (concentration not given with the values); 350,000 compounds, 1.6% hits; AID 720706;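 active = significant combined selectivity score with lowered wild-type GFP, culture density cut under 30%, mutant RFP and density less affected; inactive = any of these conditions unmet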
Cneo AK release – Cryptococcus neoformans lysis via adenylate kinase release. C. neoformans lysis, adenylate kinase release luminescence, 4 h; normalised: neutral wells 0, clomiphene wells 100. lysis activity, % at 15 µM. 360,000 compounds, 0.2% hits;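 active = mean lysis activity across replicates of at least 80%, whatever share of replicates individually reach that level; inactive = mean lysis activity below 80%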
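Test system: log-phase Cryptococcus neoformans yeast cells. Input: 5 × 10^6 yeast cells/mL. Medium: fresh YPD growth medium. Doses: single dose. Incubation: static 4 h at 37 °C with compound, 1 h detection. Measured by: luminescent adenylate kinase detection reagent. Read-out: signal increase indicating cell lysis. Benchmarks: Clomiphene.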
miR-122 sensor – blocks miR-122 activity in Huh7 sensor cells; Huh7 miR-122 Renilla luciferase sensor, 48 h; neutral wells = 0, positive control = 100; activation (reporter increase), % at 12.5 µM; 340,000 compounds, 0.3% hits;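 active = mean replicate activation score at least 90 and every replicate individually at or above 90; inconclusive = only one of the two criteria met; inactive = neither criterion met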;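 note: higher luciferase means less miR-122 activity so hits act as miR-122 inhibitors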
DENV2 CPE rescue – DENV2-induced cell death inhibition | DENV2-infected cells, cytopathic effect rescue, plate reader | CPE inhibition, % at 9.99 µM | 350,000 compounds, 1.7% hits | AID 651640; in the data active = CPE inhibition above about 20%, passing the limit was not always enough; inconclusive = no clear call, values can overlap the other calls; tested in BHK-21 cells
E-selectin induc – E-selectin induction on HUVECs. HUVEC E-selectin immunofluorescence imaging; normalized: neutral wells 0, TNF-alpha wells 100. activation, % at 7.58 µM. 260,000 compounds, 0.37% hits. P16581;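 active = mean E-selectin-positive cell signal at least 10% of the positive control, reached in at least 60% of replicates, without over 20% cell loss; inconclusive = no rule given, readout overlaps actives, possibly toxicity-flagged; inactive = the rest, including those meeting only one limit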
Target sequence (P16581 whole entry, looked up): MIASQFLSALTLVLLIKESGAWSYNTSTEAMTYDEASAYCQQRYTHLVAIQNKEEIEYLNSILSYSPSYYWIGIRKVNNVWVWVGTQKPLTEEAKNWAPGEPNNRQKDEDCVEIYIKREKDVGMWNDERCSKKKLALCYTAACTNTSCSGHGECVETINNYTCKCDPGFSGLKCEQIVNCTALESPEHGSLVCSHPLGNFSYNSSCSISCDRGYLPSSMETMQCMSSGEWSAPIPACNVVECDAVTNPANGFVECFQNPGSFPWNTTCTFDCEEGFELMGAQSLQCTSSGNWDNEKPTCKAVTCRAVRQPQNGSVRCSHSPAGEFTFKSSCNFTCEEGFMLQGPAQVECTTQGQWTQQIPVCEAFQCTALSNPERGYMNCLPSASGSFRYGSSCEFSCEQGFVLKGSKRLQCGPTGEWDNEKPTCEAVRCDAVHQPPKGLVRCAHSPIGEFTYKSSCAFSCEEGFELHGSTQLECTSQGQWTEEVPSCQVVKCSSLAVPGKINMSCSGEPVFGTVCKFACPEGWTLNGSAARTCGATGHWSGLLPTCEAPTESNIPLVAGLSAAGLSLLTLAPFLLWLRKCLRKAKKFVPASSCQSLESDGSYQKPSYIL
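Test system: HUVEC | Signal: Immunofluorescence imaging | Read-out: Percent E-selectin-positive cells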
Each line names hits and unclear results; the compound was inactive in the other large screens; ! = not active in a repeat; [ ] = remark or other dose. Shown are actives, neighbours in structure and some others; about 3.1% of the full set was active somewhere.

CN(C)CC(=O)Nc1ccc2c(c1)[C@@H]1C[C@@H](CC(=O)NC3CCCCC3)O[C@H](CO)[C@@H]1O2	DENV2 CPE rescue 85.7
CN(Cc1ccccc1)C(=O)c1[nH]cnc1C(=O)Nc1ccc(Cl)cc1	none
COc1ccc(NC(=O)Nc2ccc3c(c2)C(=O)N([C@@H](C)CO)C[C@H](C)[C@H](CN(C)C(=O)c2ccccc2)OCCCC[C@H](C)O3)cc1	DENV2 CPE rescue inconclusive
CCOC(=O)C1=C(C)NC2=C(C(=O)CC(c3cccs3)C2)C1c1cccs1 (centres undefined)	miR-122 sensor 94.6 (no result: Ecoli rRNA inh, DENV2 CPE rescue, E-selectin induc)
CN(C)C(=O)C[C@@H]1C[C@@H]2c3cc(NC(=O)Nc4ccc(C(F)(F)F)cc4)ccc3O[C@@H]2[C@H](CO)O1	none
O=C(CSc1nncn1-c1ccccc1)NC1CCCc2ccccc21 (centres undefined)	none (no result: Cneo AK release, miR-122 sensor, E-selectin induc)
CCCC#Cc1ccc([C@@H]2[C@@H](CO)N3CCCCN(Cc4cncnc4)C[C@@H]23)cc1	DENV2 CPE rescue 26.0
CC(C)NC(=O)N(C)C[C@@H]1Oc2c(NC(=O)C3CCCCC3)cccc2C(=O)N([C@H](C)CO)C[C@@H]1C	none
COCC(=O)Nc1ccc2c(c1)[C@@H]1C[C@H](CC(=O)NC3CCCCC3)O[C@H](CO)[C@@H]1O2	DENV2 CPE rescue 56.0
CCCN1C[C@H](C)[C@@H](OC)CN(C)C(=O)c2cc(NC(=O)c3ccccc3)ccc2OC[C@H]1C	none (no result: miR-122 sensor)
COC(=O)C1(N2C(=O)O[C@@H](Cc3ccccc3)[C@H]2/C=C/C2CC2)CCCC1	none (no result: Ecoli rRNA inh, miR-122 sensor, E-selectin induc)
C[C@@H]1CCCCO[C@@H](CN(C)Cc2ccc3c(c2)OCO3)[C@H](C)CN([C@H](C)CO)C(=O)c2cc(NS(=O)(=O)c3ccc(Cl)cc3)ccc2O1	none (no result: E-selectin induc)
CC=Cc1ccc2n(c1=O)C[C@H]1[C@H](CO)[C@@H](C(=O)NCc3ccccc3)[C@@H]2N1Cc1ccccc1OC (mixture of isomers)	none (no result: Cneo AK release, miR-122 sensor)
CC[C@H](C)C(=O)O[C@H]1C[C@@H](C)C=C2C=C[C@H](C)[C@H](CC[C@@H]3C[C@@H](O)CC(=O)O3)[C@H]21	DENV2 CPE rescue 36!
COc1cccc(S(=O)(=O)N2C[C@@H](O)COC[C@@H]3O[C@@H](CC(=O)N4CCN(C)CC4)CC[C@H]32)c1	none
CN(C)C(=O)COC(=O)/C=C/c1cn(-c2ccccc2)nc1-c1cccs1	Ecoli rRNA inh -32 (no result: Cneo AK release)
COc1ccc(CNC(=O)N(C)C[C@H]2OCc3ccccc3-c3ccccc3C(=O)N([C@@H](C)CO)C[C@@H]2C)cc1	none (no result: Cneo AK release, miR-122 sensor, DENV2 CPE rescue, E-selectin induc)
CCC(=O)N1C[C@@H](O)COC[C@H]2O[C@@H](CC(=O)NCc3cc(F)cc(F)c3)CC[C@@H]21	none
O=C(NCc1ccccc1)C1=C[C@@H](c2ccc3c(c2)OCO3)C[C@@H](OCc2ccc(CO)cc2)O1	DENV2 CPE rescue 22!
COc1cccc(NC(=S)NC(=O)Cc2ccc(Cl)cc2)c1	Cneo AK release 83.3 (no result: E-selectin induc)
CCC(=O)N[C@@H]1CC[C@@H](CC(=O)NCc2cc(F)cc(F)c2)O[C@@H]1CO	none
O=C(C1CCOCC1)N1C[C@@H]2[C@H](c3ccccc31)[C@H](CO)N2Cc1ccccc1	none
Cc1ccc(NC(=O)CSCC(=O)N2CCN(C(=O)c3ccco3)CC2)cc1	none (no result: Ecoli rRNA inh)
COc1ccc(N2CCN(C(=O)c3[nH]c(C(F)(F)F)nc3-c3ccccc3)CC2)cc1	Ecoli rRNA inh -26
O=C(C1CCC1)N1CC2(C1)[C@@H](c1ccccc1)[C@@H](CO)N2C(=O)NC1CCCC1	DENV2 CPE rescue 31 (no result: Cneo AK release, miR-122 sensor)
COc1cccc(NC(=O)N(C)C[C@H]2Oc3cc(C#Cc4ccccc4)ccc3S(=O)(=O)N([C@@H](C)CO)C[C@H]2C)c1	none
CC(=O)c1ccc(-c2ccc(C(=O)NCC(c3ccc(F)cc3)N3CCOCC3)o2)cc1 (centres undefined)	none
O=C(c1ccc2c(c1)OCO2)N1CC2(C1)[C@H](c1ccccc1)[C@@H](CO)N2C(=O)C1CCC1	DENV2 CPE rescue 44 (no result: Cneo AK release, miR-122 sensor)
O=C(NC1CCCc2c1cnn2-c1ccccc1F)c1ccncc1 (centres undefined)	DENV2 CPE rescue 25

Screens as filed in PubChem.
